Columns and labels:
Folsomia candida = assay: Collembolan reproduction test; assay type: in vivo; settings: F. candida; for Times more toxic to survival than its commercial formulation: pure compound vs formulation (LC50)
How it was run: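 LUFA 2.2 soil spiked with aqueous pure compound or commercial formulation to 50% WHC; nominal control and 0.04–10.0 mg a.s./kg dry soil. Ten 10–12-d-old synchronized juveniles per 30 g soil, 5 replicates, weekly yeast and water top-up. Held 28 d at 20 ± 2 °C, 75% RH. Animals counted by flotation and image analysis. Log-logistic LC50/EC50 fitted on nominal concentrations.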

E. fetida = settings: cited from earlier work
Eisenia andrei = assay: Earthworm reproduction test; assay type: in vivo
How it was run: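 Clitellate 2-mo synchronized worms acclimatized 24 h in clean soil, washed and weighed. Ten per ~600 g spiked LUFA 2.2 soil (nominal 0.04–10.0 mg a.s./kg dry soil, pure or formulation), 4 replicates, horse manure as food, 20 ± 2 °C, 75% RH. Survival and weight change read on day 28. Juveniles extracted on day 56 in a 60 °C water bath. Log-logistic LC50/EC50 fitted on nominal concentrations.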

[1] = assay type: physicochemical; settings: E. andrei test soil, nominal 10 thiamethoxam, t=56 days
How it was run: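 Soil (5 g) sampled from replicate jar 4 on days 0, 28 and/or 56 and stored at –20 °C. Extracted by QuEChERS and analysed by reverse-phase LC–MS/MS at an external lab; detection limit 0.01 mg a.s./kg dry soil. Soils were also screened for the parent's conversion product. DT50 derived as ln(2)/k from first-order decay without lag.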

[2] = octanol/water partition coefficient at pH 7, 20 °C; ref University of Hertfordshire 2018; cited from earlier work
earthworm = settings: survival; ref National Registration Authority for Agricultural and Veterinary Chemicals (2001); cited from earlier work

N#C/N=C1\SCCN1Cc1ccc(Cl)nc1 [Thiacloprid, thiacloprid]
Times more toxic to reproduction than to survival (Folsomia candida): approximately 3 | LC50 (E. fetida; ref Feng et al. (2015)): 8.43 mg/kg

CN1COCN(Cc2cnc(Cl)s2)/C1=N\[N+](=O)[O-] [Thiamethoxam, thiamethoxam]
Toxicity to E. andrei at the concentrations tested (in words) (Eisenia andrei; highest concentration tested 10 mg a.s./kg dry soil, survival and reproduction): no toxicity | Concentration of clothianidin measured (conversion product of thiamethoxam) [1]: 0.09 mg a.s./kg dry soil | Log K OW [2]: –0.13 | LC50, acute toxicity tests (14 d) (earthworm): > 1000 mg a.s./kg dry soil

C/C(=N\C#N)N(C)Cc1ccc(Cl)nc1 [Acetamiprid, acetamiprid]
Times more toxic to the survival of the earthworms compared with thiacloprid (Eisenia andrei; E. andrei, LC50 comparison): 10 | Times more toxic to survival than its commercial formulation (Folsomia candida): 3 | Times more toxic to survival than its commercial formulation (Folsomia candida; listed as acetamiprid): 4 | Log K OW [2]: 0.8 | EC50s (E. fetida; ref Wang et al. (2012), Ge et al. (2018), Wang et al. (2015)): approximately 0.30 mg a.s/kg dry soil

CN/C(=N\[N+](=O)[O-])NCc1cnc(Cl)s1 [Clothianidin, clothianidin]
Times more toxic than thiacloprid (Folsomia candida; LC50 comparison): approximately 100 | Log K OW [2]: 0.95

O=[N+]([O-])NC1=NCCN1Cc1ccc(Cl)nc1 [Imidacloprid, imidacloprid]
Times more toxic to reproduction than its commercial formulation (Folsomia candida; pure compound vs formulation (EC50)): 4

From paper PMC7064934 (Environmental Toxicology and Chemistry, 2019)
